For orientation: inhibition means the percentage by which the read-out fell short of the control. Usually IC50 stands for the concentration needed to halve the response being measured.

Results on 57 molecules are retold here after ChEMBL document CHEMBL4184273, “Discovery of chromenes as inhibitors of macrophage migration inhibitory factor” (Bioorg Med Chem, 2018).

Activity calls are given as the source filed them. The rule behind the calls is not given here.

In assay [1] the target is T1, Macrophage migration inhibitory factor (Homo sapiens) (UniProt P14174).
T1 sequence (whole entry): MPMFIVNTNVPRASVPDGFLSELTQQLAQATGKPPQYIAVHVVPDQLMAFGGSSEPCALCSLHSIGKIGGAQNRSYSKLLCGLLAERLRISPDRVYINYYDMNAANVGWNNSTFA
Briefly: Inhibition of recombinant His-tagged MIF tautomerase activity (unknown origin) at 25 uM using 4-HPP as substrate relative to control. An outline of the steps: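 Single-point screen at final inhibitor 25 µM in 5% DMSO (from 10 mM DMSO stocks diluted in 0.4 M boric acid pH 6.2). MIF final 340 nM; reaction started with 4-HPP (final 0.5 mM; pre-equilibrated overnight in 50 mM ammonium acetate pH 6.0). Absorbance at 306 nm followed over time. Vehicle control 5% DMSO; no-MIF negative control. Mean of at least 2 independent experiments.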

Assay [2] addresses T2, Macrophage migration inhibitory factor (Homo sapiens, UniProt P14174).
T2 sequence (P14174 whole entry): T1 sequence (whole entry)
Kind of assay: Inhibition of recombinant His-tagged MIF tautomerase activity (unknown origin) using 4-HPP as substrate.

Assay [3] deals with T2, Macrophage migration inhibitory factor. Kind of assay: (§1) Inhibition of recombinant His-tagged MIF tautomerase activity (unknown origin) using 4-HPP as substrate pretreated for 2 mins followed by substrate addition. In outline: (§2)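 Time-dependence test: inhibitor (125–0 µM, 1.6-fold series in 5% DMSO) preincubated with MIF (340 nM) for 2 or 40 min before 4-HPP was added (final 0.5 mM). IC50 curves were built from the 306 nm absorbance increase in boric acid pH 6.2, and the two preincubation times were compared.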

Assay [4] has the same target. Kind of assay: (§3) Inhibition of recombinant His-tagged MIF tautomerase activity (unknown origin) using 4-HPP as substrate pretreated for 40 mins followed by substrate addition. In outline:
as §2

The target in assay [5] is T1, Macrophage migration inhibitory factor (Homo sapiens). Kind of assay: Time-dependent inhibition of recombinant His-tagged MIF tautomerase activity (unknown origin) using 4-HPP as substrate. An outline of the steps:
as §2

The target is the same in assay [6]. Kind of assay: Reversible inhibition of recombinant His-tagged MIF tautomerase activity (unknown origin) assessed as recovery of enzyme activity at 125 uM using 4-HPP as substrate by substrate dilution method. An outline of the steps: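 Jump-dilution: MIF (34 µM) was mixed with inhibitor (125 µM, 5% DMSO), then diluted 100-fold into 4-HPP (0.5 mM) in boric acid. Absorbance at 306 nm was plotted against time to follow activity recovery. The control was treated the same way with 5% DMSO and no inhibitor.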

Assay [7] shares this target. The assay is described as §1. In outline:
as §2

Assay [8] shares this target. The assay is described as §3. An outline of the steps: as §2

For the molecule `Cc1ccc2c(c1)OC(N)=C1C(=O)N(Cc3cccc4ccccc34)C(=O)CC12` (stereo not given), the inhibition in assay [1] stood at 35%.
Regarding `COc1ccc2c(c1)OC(N)=C1C(=O)N(Cc3ccco3)C(=O)CC12` (stereo not given), the inhibition in assay [1] came to 0%.
Still for that read-out and setting: for `C#CCN1C(=O)CC2C(=C(N)Oc3cc(C)ccc32)C1=O` (stereo not given) the value was 0%.
Turning to `CCCCCCCCCCCCN1C(=O)CC2C(=C(N)Oc3cc(OCC)ccc32)C1=O` (stereo not given), in assay [1], the inhibition is 60%. Also, the IC50 in assay [2] came out at 21 µM.
For the molecule `CCOc1ccc2c(c1)OC(N)=C1C(=O)N(Cc3cccnc3)C(=O)CC12` (stereo not given), in assay [1], the inhibition stood at 10%.
Consider `CCCCCCCCCCCCN1C(=O)CC2C(=C(N)Oc3ccccc32)C1=O` (stereo not given), for which the inhibition in assay [1] turned out to be 60%. Besides, the IC50 is 18 µM in assay [2], 13.5 µM in assay [3] and 13.8 µM in assay [4]. For the same molecule, in assay [5], the TDI result is “inactive”. For the same molecule, the inhibition entry in assay [6] was “Active”.
For `Cc1ccc2c(c1)C1CC(=O)N(CC(C)C)C(=O)C1=C(N)O2` (stereo not given), the inhibition in assay [1] turned out to be 0%.
Regarding `CCOc1ccc2c(c1)OC(N)=C1C(=O)N(CCCN3CCOCC3)C(=O)CC12` (stereo not given), the inhibition in assay [1] stood at 0%.
The same measure, in the same setting: the same measure for `Cc1ccc2c(c1)OC(N)=C1C(=O)N(CCc3ccc(Cl)cc3Cl)C(=O)CC12` (stereo not given): 20%; for `Cc1ccc2c(c1)C1CC(=O)N(Cc3ccncc3)C(=O)C1=C(N)O2` (stereo not given): 0%.
Consider `CCCCCCCCCCCCN1C(=O)CC2C(=C(N)Oc3cc(OCc4ccc(Cl)cc4)ccc32)C1=O` (stereo not given), for which, in assay [1], the inhibition stood at 80%. Moreover, in assay [2], the IC50 worked out at 7.1 µM.
Take `COc1ccc2c(c1)OC(N)=C1C(=O)N(CCO)C(=O)CC12` (stereo not given): the inhibition in assay [1] worked out at 0%.
With `Cc1ccc2c(c1)OC(N)=C1C(=O)N(CCc3c[nH]c4ccccc34)C(=O)CC12` (stereo not given), in assay [1], the inhibition came to 55%. For the same molecule, in assay [2], the IC50 is 6.2 µM. Also, the inhibition result in assay [7] and in assay [8] was “Active” each time. The TDI entry in assay [5] is “inactive”.
Consider `Cc1ccc2c(c1)C1CC(=O)N(CCc3cccs3)C(=O)C1=C(N)O2` (stereo not given), for which the inhibition in assay [1] came to 10%.
`Cc1ccc2c(c1)OC(N)=C1C(=O)N(CCc3ccc(Cl)cc3)C(=O)CC12` (stereo not given): the inhibition in assay [1] turned out to be 5%.
The same measure, in the same setting: for `COc1ccc2c(c1)OC(N)=C1C(=O)N(Cc3cccnc3)C(=O)CC12` (stereo not given) the value was 0%; for `COCCCN1C(=O)CC2C(=C(N)Oc3cc(OC)ccc32)C1=O` (stereo not given), 0%; for `COc1ccc2c(c1)OC(N)=C1C(=O)N(CCCN(C)C)C(=O)CC12` (stereo not given), 0%.
For `COc1ccc2c(c1)OC(N)=C1C(=O)N(CCCN3CCOCC3)C(=O)CC12` (stereo not given), the inhibition in assay [1] came to 0%.
Consider `Cc1ccc2c(c1)C1CC(=O)N(CCc3ccc(Cl)cc3Cl)C(=O)C1=C(N)O2` (stereo not given), for which, in assay [1], the inhibition turned out to be 20%.
Take `CC(C)CN1C(=O)CC2C(=C(N)Oc3cc(OCc4ccc(Cl)cc4)ccc32)C1=O` (stereo not given): in assay [1], the inhibition was determined as 40%.
As for `CCOCCN1C(=O)CC2C(=C(N)Oc3cc(OCc4ccc(Cl)cc4)ccc32)C1=O` (stereo not given), the inhibition in assay [1] was found to be 10%.
In the case of `NC1=C2C(=O)N(Cc3ccco3)C(=O)CC2c2ccccc2O1` (stereo not given), the inhibition in assay [1] is 0%.
`NC1=C2C(=O)N(Cc3ccc(N)cc3)C(=O)CC2c2ccccc2O1` (stereo not given): in assay [1], the inhibition is 0%.
Same read-out and setting: for `Cc1ccc2c(c1)OC(N)=C1C(=O)N(CCCN(C)C)C(=O)CC12` (stereo not given) the value was 0%.
Take `NC1=C2C(=O)N(CCc3ccc(Cl)cc3)C(=O)CC2c2ccc(OCc3ccc(Cl)cc3)cc2O1` (stereo not given): the inhibition in assay [1] was 80%. Also, in assay [2], the IC50 was 13 µM.
Take `NC1=C2C(=O)N(Cc3ccc(N)cc3)C(=O)CC2c2ccc(OCc3ccc(Cl)cc3)cc2O1` (stereo not given): in assay [1], the inhibition was found to be 45%.
On the same count and under the same terms, for `Cc1ccc2c(c1)C1CC(=O)N(CCO)C(=O)C1=C(N)O2` (stereo not given) the value was 0%; for `CCCCCCCCCCCCN1C(=O)CC2C(=C(N)Oc3ccc(C)cc32)C1=O` (stereo not given), 50%.
Same read-out and setting: for `NC1=C2C(=O)N(Cc3ccncc3)C(=O)CC2c2ccc(OCc3ccc(Cl)cc3)cc2O1` (stereo not given) the value was 15%.
Still for that read-out and setting: for `C=CCN1C(=O)CC2C(=C(N)Oc3cc(OCc4ccc(Cl)cc4)ccc32)C1=O` (stereo not given) the value was 10%; for `COCCN1C(=O)CC2C(=C(N)Oc3cc(C)ccc32)C1=O` (stereo not given), 0%.
`Cc1ccc2c(c1)C1CC(=O)N(Cc3cccnc3)C(=O)C1=C(N)O2` (stereo not given): the inhibition in assay [1] amounted to 0%.
Still for that read-out and setting: for `CCN(CC)CCCN1C(=O)CC2C(=C(N)Oc3ccc(C)cc32)C1=O` (stereo not given) the value was 0%; for `Cc1ccc2c(c1)OC(N)=C1C(=O)N(Cc3ccc(N)cc3)C(=O)CC12` (stereo not given), 0%.
Regarding `CCOc1ccc2c(c1)OC(N)=C1C(=O)N(Cc3cccc4ccccc34)C(=O)CC12` (stereo not given), in assay [1], the inhibition was 50%.
The same measure, in the same setting: for `Cc1ccc2c(c1)C1CC(=O)N(Cc3ccco3)C(=O)C1=C(N)O2` (stereo not given) the value was 15%; for `CCOc1ccc2c(c1)OC(N)=C1C(=O)N(CC(C)C)C(=O)CC12` (stereo not given), 10%.
Same read-out and setting: the same measure for `NC1=C2C(=O)N(CCc3ccc(Cl)cc3)C(=O)CC2c2ccccc2O1` (stereo not given): 15%; for `CCOc1ccc2c(c1)OC(N)=C1C(=O)N(Cc3ccc(N)cc3)C(=O)CC12` (stereo not given): 0%.
The same measure, in the same setting: the same measure for `Cc1ccc2c(c1)C1CC(=O)N(CCN3CCOCC3)C(=O)C1=C(N)O2` (stereo not given): 0%.
On to `Cc1ccc2c(c1)OC(N)=C1C(=O)N(Cc3ccncc3)C(=O)CC12` (stereo not given), for which the inhibition in assay [1] came out at 0%.
Take `CCOCCN1C(=O)CC2C(=C(N)Oc3cc(OCC)ccc32)C1=O` (stereo not given): the inhibition in assay [1] was found to be 0%.
For the molecule `Cc1ccc2c(c1)C1CC(=O)N(CCc3c[nH]c4ccccc34)C(=O)C1=C(N)O2` (stereo not given), in assay [1], the inhibition was 25%.
Turning to `NC1=C2C(=O)N(CCc3c[nH]c4ccccc34)C(=O)CC2c2ccccc2O1` (stereo not given), the inhibition in assay [1] was found to be 15%.
On to `COc1ccc2c(c1)OC(N)=C1C(=O)N(Cc3ccncc3)C(=O)CC12` (stereo not given), for which the inhibition in assay [1] was 0%.
Same read-out and setting: for `CCOc1ccc2c(c1)OC(N)=C1C(=O)N(CCc3c[nH]c4ccccc34)C(=O)CC12` (stereo not given) the value was 10%; for `COc1ccc2c(c1)OC(N)=C1C(=O)N(Cc3ccc(N)cc3)C(=O)CC12` (stereo not given), 0%; for `COc1ccc2c(c1)OC(N)=C1C(=O)N(Cc3cccc4ccccc34)C(=O)CC12` (stereo not given), 25%.
On the same count and under the same terms, the same measure for `COc1ccc2c(c1)OC(N)=C1C(=O)N(CCc3cccs3)C(=O)CC12` (stereo not given): 15%.
In the case of `NC1=C2C(=O)N(CCO)C(=O)CC2c2ccccc2O1` (stereo not given), the inhibition in assay [1] came out at 0%.
Same read-out and setting: for `CCOc1ccc2c(c1)OC(N)=C1C(=O)N(Cc3ccncc3)C(=O)CC12` (stereo not given) the value was 0%; for `Cc1ccc2c(c1)C1CC(=O)N(Cc3ccc(N)cc3)C(=O)C1=C(N)O2` (stereo not given), 10%.
On to `NC1=C2C(=O)N(CCc3c[nH]c4ccccc34)C(=O)CC2c2ccc(OCc3ccc(Cl)cc3)cc2O1` (stereo not given), for which, in assay [1], the inhibition was found to be 70%. The IC50 in assay [2] came to 8 µM.
As for `CCOc1ccc2c(c1)OC(N)=C1C(=O)N(CCc3ccc(Cl)cc3Cl)C(=O)CC12` (stereo not given), in assay [1], the inhibition worked out at 30%.
Regarding `C#CCN1C(=O)CC2C(=C(N)Oc3cc(OC)ccc32)C1=O` (stereo not given), the inhibition in assay [1] turned out to be 0%.
As to `COc1ccc2c(c1)OC(N)=C1C(=O)N(CC(C)C)C(=O)CC12` (stereo not given), the inhibition in assay [1] is 15%.
